The results in this text go back to ChEMBL document CHEMBL4699473, “Discovery of Bispecific Antagonists of Retinol Binding Protein 4 That Stabilize Transthyretin Tetramers: Scaffolding Hopping, Optimization, and Preclinical Pharmacological Evaluation as a Potential Therapy for Two Common Age-Related Comorbidities” (J Med Chem, 2020).

Each structure is given as a SMILES string. Converted amounts (≈) assume the structure as drawn. The source made the active and inactive calls. No cut-off for these calls is given here.

Data set [1] deals with T1, Retinol-binding protein 4 (Homo sapiens, UniProt P02753). The experiment in a line: Displacement of [3H]-all-trans-retinol from biotinylated human urine derived RBP4 measured after 16 hrs by scintillation proximity assay. (Displacement assays read how much labelled ligand stays bound in the presence of the test substance.)
The target in data set [2] is T2, Transthyretin (Homo sapiens, UniProt P02766). The experiment in a line: Stabilization of human His-tagged TTR (Gly21 to Glu147) expressed in HEK293 cells assessed as reduction in acid-induced protein aggregation by measuring increase in TTR monomer level at 50 uM incubated for 72 hrs at pH 4 by Western blot. Format: cell-based. The procedure, abridged: (§1)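 Human TTR (2 μL of 167 μM) incubated in 50 mM sodium acetate pH 4.0, 100 mM KCl, with or without 50 μM compound (DMSO vehicle), 72 h at 37 °C. Neutralized with 500 mM sodium phosphate pH 8.0 plus CHAPS, cross-linked, then run on SDS-PAGE and anti-TTR Western blot. Pixel volumes of high-molecular-weight and monomer bands quantified. At least three independent experiments; one-way ANOVA with Holm–Sidak test.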

Data set [3] addresses T2, Transthyretin. The data set is described as follows: Stabilization of human His-tagged TTR (Gly21 to Glu147) expressed in HEK293 cells assessed as reduction in acid-induced protein aggregation by measuring reduction in high molecular aggregates at 50 uM incubated for 72 hrs at pH 4 by Western blot analysis relative to control. It counts as cell-based. The procedure, abridged:
as §1
(In western blotting, separated proteins are transferred to a membrane and probed.)

For data set [4], the target named is T2, Transthyretin. The experiment in a line: Displacement of FITC-diclofenac from human plasma derived TTR measured after overnight incubation by fluorescence polarization assay. It counts as cell-free. The procedure, abridged: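 Incubated overnight at 4 °C, then fluorescence polarization read. Nonspecific binding defined with 500 μM unlabeled diclofenac.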
(In fluorescence polarisation assays a small probe gives low polarisation when free and higher when bound to something large.)

A short description of data set [5]: Stability in CD-1 mouse liver microsomes assessed as parent compound remaining measured after 30 mins. It counts as ADME, Microsome. As to conditions: 0.5 h. The essentials: (§2)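 Parent compound remaining after 30 min incubation with human, rat, mouse or cynomolgus monkey liver microsomes, expressed as %.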
Another data set addresses CYP2C9 (Homo sapiens, UniProt P11712). The data set is described as follows: Inhibition of recombinant human CYP2C9 expressed in insect cell microsomes at 10 uM using 7-methoxy-4-trifluoromethylcoumarin as substrate measured after 15 to 45 mins in presence of NADPH by fluorescence assay relative to control. It counts as ADME, Microsome. The following applies: probe 7-methoxy-4-trifluoromethylcoumarin, time 15-45 min.

Data set [6] in a line: Stability in human liver microsomes assessed as parent compound remaining measured after 30 mins. Format: ADME, Microsome. The following applies: 0.5 h. The essentials:
as §2

Data set [7] in a line: Initial drug level in CD-1 mouse at 2 mg/kg, iv by LC-MS/MS analysis. Format: ADME, organism-based. The following applies: in vivo. The essentials:
(§3)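 Drug-naive adult male CD-1 mice, three per group, given a single IV 2 mg/kg dose in 3% dimethylacetamide/45% PEG300/12% ethanol/40% sterile water. Blood compound concentrations followed over time. C0 is the observed concentration at time zero, half-life is from the terminal elimination phase, and Vss is at steady state. Reported as mean (SD).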

A further data set addresses CYP3A4 (Homo sapiens, UniProt P08684). The data set is described as follows: Inhibition of recombinant human CYP3A4 expressed in insect cell microsomes at 10 uM using fluorescence probe as substrate measured after 15 to 45 mins in presence of NADPH by fluorescence assay relative to control. The following applies: time 15-45 min. It counts as ADME, Microsome.
Data set [8] can be described thus: In vivo antagonist activity at TTR-RBP4 complex in CD-1 mouse assessed as reduction in serum RBP4 level at 25 mg/kg, po administered via gavage measured after 6 hrs by ELISA relative to control. It counts as functional. The arrangement: scale not given: the % may be the effect or the level left. The essentials: (§4)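 Male mice received a single oral dose of 25 mg/kg; serum RBP4 was followed over time, with the 6 h and 24 h points reported as % reduction. Three mice per group; values are mean ± SD.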

A short description of data set [9]: Cmax in CD-1 mouse at 5 mg/kg, po administered via gavage by LC-MS/MS analysis. Also noted: route oral, dose 5 mg/kg. Format: ADME, organism-based. The following applies: in vivo. The essentials:
(§5)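 Drug-naive adult male CD-1 mice, three per group, given a single oral 5 mg/kg dose in 2% Tween 80 in 0.9% saline. Compound levels measured in blood over time. Values are the mean (SD) of the PK parameters; %F is derived against the 2 mg/kg IV group.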

The next data set addresses CYP2D6 (Homo sapiens, UniProt P10635). The data set is described as follows: Inhibition of recombinant human CYP2D6 expressed in insect cell microsomes at 10 uM using fluorescence probe as substrate measured after 15 to 45 mins in presence of NADPH by fluorescence assay relative to control. The following applies: time 15-45 min. Format: ADME, Microsome.
The test system of another data set is Mus musculus. The data set is described as follows: Effect on serum TTR level in CD-1 mouse at 25 mg/kg, po administered via gavage. It counts as functional, organism-based.
A short description of data set [10]: Apparent terminal phase half life in CD-1 mouse at 2 mg/kg, iv by LC-MS/MS analysis. It counts as ADME, organism-based. The following applies: in vivo. The essentials:
as §3

A short description of data set [11]: Oral bioavailability in CD-1 mouse at 5 mg/kg administered via gavage by LC-MS/MS analysis. Format: ADME, organism-based. The following applies: in vivo. The procedure, abridged:
as §5

Data set [12] is described as follows: Stability in cynomolgus monkey liver microsomes assessed as parent compound remaining measured after 30 mins. As to conditions: 0.5 h. It counts as ADME, Macaca fascicularis, Microsome. The procedure, abridged:
as §2

The nature of data set [13]: In vivo antagonist activity at TTR-RBP4 complex in CD-1 mouse assessed as reduction in serum RBP4 level at 25 mg/kg, po administered via gavage measured after 24 hrs by ELISA relative to control. Format: functional. Also noted: scale not given: the % may be the effect or the level left. The essentials: as §4
A short description of data set [14]: Stability in Sprague-Dawley rat liver microsomes assessed as parent compound remaining measured after 30 mins. Format: ADME, Microsome. The following applies: 0.5 h. The procedure, abridged: as §2
A further data set has as its target CYP2C19 (Homo sapiens, UniProt P33261). The experiment in a line: Inhibition of recombinant human CYP2C19 expressed in insect cell microsomes at 10 uM using fluorescence probe as substrate measured after 15 to 45 mins in presence of NADPH by fluorescence assay relative to control. As to conditions: time 15-45 min. Format: ADME, Microsome.
Data set [15] in a line: Volume of distribution at steady state in CD-1 mouse at 2 mg/kg, iv by LC-MS/MS analysis. Format: ADME, organism-based. The following applies: in vivo. The procedure, abridged:
as §3

A short description of data set [16]: AUC (infinity) in CD-1 mouse at 5 mg/kg, po administered via gavage by LC-MS/MS analysis. It counts as ADME, organism-based. The arrangement: route oral, time infinity, dose 5 mg/kg. As to conditions: in vivo. The essentials:
as §5

Data set [17] can be described thus: Tmax in CD-1 mouse at 5 mg/kg, po administered via gavage by LC-MS/MS analysis. As to conditions: in vivo. Format: ADME, organism-based. The essentials:
as §5

Data set [18] in a line: Kinetic solubility of the compound in pH 7.4 PBS buffer by UV/VIS-HPLC method. The following applies: read-out: Kinetic_solubility. It counts as physicochemical. The procedure, abridged: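 Kinetic solubility measured in buffer at pH 7.4.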
Data set [19] in a line: Apparent terminal phase half life in CD-1 mouse at 5 mg/kg, po administered via gavage by LC-MS/MS analysis. Format: ADME, organism-based. The following applies: in vivo. The procedure, abridged: as §5
The target in data set [20] is T1, Retinol-binding protein 4. The data set is described as follows: Displacement of [3H]-all-trans-retinol from MBP-tagged RBP4 (unknown origin) expressed in Escherichia coli assessed as reduction in untagged Eu-labelled TTR-RBP4 interaction measured after overnight incubation by HTRF assay.

CYP2C9, sequence (P11712 whole entry): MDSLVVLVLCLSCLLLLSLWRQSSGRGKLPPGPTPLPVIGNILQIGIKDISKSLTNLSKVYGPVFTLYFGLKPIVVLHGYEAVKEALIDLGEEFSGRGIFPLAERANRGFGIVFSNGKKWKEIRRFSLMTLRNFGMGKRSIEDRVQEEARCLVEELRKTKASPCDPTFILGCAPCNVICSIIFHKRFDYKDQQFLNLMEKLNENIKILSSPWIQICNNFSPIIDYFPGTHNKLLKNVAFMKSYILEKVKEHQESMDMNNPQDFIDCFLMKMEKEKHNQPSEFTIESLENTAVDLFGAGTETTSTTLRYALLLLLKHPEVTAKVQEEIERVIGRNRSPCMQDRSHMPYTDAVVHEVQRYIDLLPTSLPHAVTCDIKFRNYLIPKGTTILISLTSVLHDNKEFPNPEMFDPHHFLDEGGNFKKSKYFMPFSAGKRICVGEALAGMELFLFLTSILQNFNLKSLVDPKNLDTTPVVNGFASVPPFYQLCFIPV
CYP2C19, sequence (P33261 whole entry): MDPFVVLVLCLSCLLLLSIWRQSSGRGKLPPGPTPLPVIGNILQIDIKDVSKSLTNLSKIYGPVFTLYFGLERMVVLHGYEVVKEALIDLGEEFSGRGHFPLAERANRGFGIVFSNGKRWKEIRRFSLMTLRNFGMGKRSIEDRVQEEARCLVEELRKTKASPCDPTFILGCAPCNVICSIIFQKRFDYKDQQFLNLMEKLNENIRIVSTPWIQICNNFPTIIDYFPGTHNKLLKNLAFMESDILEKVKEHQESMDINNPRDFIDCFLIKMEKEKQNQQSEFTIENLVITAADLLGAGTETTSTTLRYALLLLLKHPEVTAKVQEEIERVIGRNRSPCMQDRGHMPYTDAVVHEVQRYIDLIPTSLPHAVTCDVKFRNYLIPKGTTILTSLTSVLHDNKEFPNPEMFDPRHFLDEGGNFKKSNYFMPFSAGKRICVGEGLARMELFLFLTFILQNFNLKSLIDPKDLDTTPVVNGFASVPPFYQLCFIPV
CYP3A4, sequence (P08684 whole entry): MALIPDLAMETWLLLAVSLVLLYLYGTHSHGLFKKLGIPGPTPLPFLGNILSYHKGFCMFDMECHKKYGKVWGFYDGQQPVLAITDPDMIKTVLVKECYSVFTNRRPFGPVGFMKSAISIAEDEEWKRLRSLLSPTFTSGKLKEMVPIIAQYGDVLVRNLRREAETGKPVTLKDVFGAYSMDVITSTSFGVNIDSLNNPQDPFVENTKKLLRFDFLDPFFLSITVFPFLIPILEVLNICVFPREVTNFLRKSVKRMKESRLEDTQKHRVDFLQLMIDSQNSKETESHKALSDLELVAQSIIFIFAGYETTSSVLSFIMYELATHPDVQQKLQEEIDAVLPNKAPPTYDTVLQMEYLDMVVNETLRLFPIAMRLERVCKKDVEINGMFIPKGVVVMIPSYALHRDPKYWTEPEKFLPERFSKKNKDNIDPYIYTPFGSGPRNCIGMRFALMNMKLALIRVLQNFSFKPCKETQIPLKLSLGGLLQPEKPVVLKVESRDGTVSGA
CYP2D6, sequence (P10635 whole entry): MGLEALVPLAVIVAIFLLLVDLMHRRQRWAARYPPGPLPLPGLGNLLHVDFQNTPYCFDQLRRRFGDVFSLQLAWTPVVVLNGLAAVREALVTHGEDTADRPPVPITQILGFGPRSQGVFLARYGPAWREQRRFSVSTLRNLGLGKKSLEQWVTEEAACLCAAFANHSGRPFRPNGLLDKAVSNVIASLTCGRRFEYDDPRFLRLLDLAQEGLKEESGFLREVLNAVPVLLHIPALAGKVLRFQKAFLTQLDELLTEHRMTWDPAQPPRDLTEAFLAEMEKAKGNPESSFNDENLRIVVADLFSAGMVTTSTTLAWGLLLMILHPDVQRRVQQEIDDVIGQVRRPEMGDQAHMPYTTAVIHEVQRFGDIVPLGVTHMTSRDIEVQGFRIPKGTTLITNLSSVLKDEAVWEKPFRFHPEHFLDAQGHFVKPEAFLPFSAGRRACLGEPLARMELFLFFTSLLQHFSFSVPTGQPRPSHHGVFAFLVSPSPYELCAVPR

The term IC50 denotes the midpoint of a concentration-inhibition curve. The compound `Cc1cc(C(=O)O)nc(N2CC(Oc3ccccc3C(F)(F)F)C2)n1` registered an IC50 in data set [1] of more than 3000 nM.

`CC1=C(/C=C/C(C)=C/C=C/C(C)=C/CO)C(C)(C)CCC1`: the outcome at Transthyretin [2] was Active.

In the case of `O=C(O)c1ccc2nc(-c3cc(Cl)cc(Cl)c3)oc2c1`, at Transthyretin [2], the outcome was Active. At Transthyretin [3], the fold change (FC) was 3.6.

On to `COc1ccc(C(F)(F)F)c(OCC2CCN(c3nc(C)cc(C(=O)O)n3)C2)c1` (racemic), for which the figures for the IC50 (in data set [1]; on Transthyretin [4]) were more than 3000 nM and more than 30 µM, respectively.

By inhibition is commonly meant the relative decrease from the control value, in per cent. The term Cmax denotes the maximum level reached in the sampled fluid or tissue. As usually defined, the Vdss is a proportionality between amount in the body and measured concentration, not a real space. As usually defined, the AUC is concentration integrated over time. As a reminder, the Tmax is the time at which the peak concentration occurs. On to `Cc1cc(C(=O)O)nc(N2CCC(COc3ccccc3C(F)(F)F)C2)n1` (racemic), for which the Stabilty in [5] was 95%; in [6] it was 105%; in data set [12], 103%; in data set [14], 93%. The inhibition at 10 µM on CYP2C9 is 0%; at CYP3A4, 2.2%; on CYP2D6, 18.1%; on CYP2C19, 8%. This compound also yielded a C0 in [7] of 9129 ng/mL. For the same compound, the Activity in [8] is 81%; in [13], 64%. This compound also registered a Cmax in [9] of 3030 ng/mL. On Transthyretin [2], the outcome was Active. The outcome in the data set with Mus musculus was inactive. Also, the “beta t1/2” value in data set [10] stood at 8.6 h. Besides, in [11], the F is recorded as 52%. The fold change (FC) on Transthyretin [3] is 4.7. Besides, in data set [15], the Vdss stood at 0.518 L/kg. This compound also yielded an AUC in data set [16] of 52439 ng·h/mL. In addition, the Tmax in data set [17] was 49.8 min. In addition, the solubility kinetic in data set [18] is 187 µM (≈ 71.5 µg/mL). In addition, the t1/2 in data set [19] amounted to 9.9 h.

As to `Cc1cc(C(=O)O)nc(N2CCC(COc3cccc(Cl)c3C(F)(F)F)C2)n1` (racemic), the IC50 is 180 nM in data set [1] and 3.9 µM at Transthyretin [4].

Turning to `Cc1cc(C(=O)O)nc(N2CCC(COc3ccc(F)cc3C(F)(F)F)C2)n1` (racemic), the IC50 in [1] is 240 nM; on Transthyretin [4], 3.9 µM; in data set [20], 870 nM.

Take `Cc1cc(C(=O)O)nc(N2CCC(COc3cc(C(F)(F)F)cc(C(F)(F)F)c3)C2)n1` (racemic): the half-inhibitory concentration (IC50) is 1600 nM in data set [1] and more than 30 µM at Transthyretin [4].
